# The source made the active and inactive calls. No cut-off for these calls is given here. Square brackets hold non-standard residues; d marks the D form. Peptide text beside a SMILES is read from it. Lys(Thioacetyl) = CC(=S)NCCCC[C@H](N)C(=O)O
# Molecular target: T1, NAD-dependent protein deacylase sirtuin-6 (Homo sapiens, UniProt Q8N6T7)
# Experiment: Inhibition of human recombinant SIRT6 assessed as 7-amino-4-methylcoumarin labelled Arg-His-Lys-Lys(epsilon-acetyl) substrate deacetylation at 200 uM after 90 mins by Fluor-de-Lys assay
# Summary of the method: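 Single-point screen at 200 μM in a commercial in vitro SIRT6 deacetylation activity kit with Fluor de Lys fluorescence read-out, reported as percent inhibition of deacetylation.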
# T1 sequence (Q8N6T7 whole entry): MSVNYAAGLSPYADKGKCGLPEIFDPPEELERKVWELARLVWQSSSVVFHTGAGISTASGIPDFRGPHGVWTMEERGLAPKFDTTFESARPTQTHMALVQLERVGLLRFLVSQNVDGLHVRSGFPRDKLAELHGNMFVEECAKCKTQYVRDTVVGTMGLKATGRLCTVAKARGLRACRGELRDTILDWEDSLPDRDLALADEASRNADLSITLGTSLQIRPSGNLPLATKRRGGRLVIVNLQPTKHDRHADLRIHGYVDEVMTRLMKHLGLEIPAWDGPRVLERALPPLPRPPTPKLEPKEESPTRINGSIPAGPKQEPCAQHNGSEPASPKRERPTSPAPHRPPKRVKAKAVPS
row,Structure (SMILES),inhibition
1,CSCC[C@H](NC(=O)[C@H](CC(C)C)NC(=O)[C@H](CCCCNC(C)=S)NC(=O)[C@H](CCCCN)NC(=O)[C@@H](N)Cc1cnc[nH]1)C(=O)O (H-HK[Lys(Thioacetyl)]LM-OH),62%
2,CC(=S)NCCCC[C@H](NC(=O)OCc1ccccc1)C(=O)Nc1ccccc1,36%
3,CSCC[C@H](NC(=O)[C@@H](NC(=O)[C@H](CCCCNC(C)=S)NC(=O)[C@H](CC(=O)O)NC(=O)[C@@H](N)CO)[C@@H](C)O)C(=O)O (H-SD[Lys(Thioacetyl)]TM-OH),35%
4,CC(=S)NCCCC[C@H](NC(=O)[C@@H]1CCCN(C(=O)OC(C)(C)C)C1)C(=O)N[C@@H](C)C(=O)O,Active
5,CC(=S)NCCCC[C@H](NC(=O)OCc1ccccc1)C(=O)NC1CCCCC1,Active
6,CC(=[Se])NCCCC[C@H](NC(=O)OCc1ccccc1)C(=O)Nc1ccccc1,62%
7,CC(=O)N[C@@H](C)C(=O)N[C@@H](CCCCNC(C)=S)C(=O)N[C@@H](C)C(=O)O,54%
8,CC(=O)N[C@@H](C)C(=O)N[C@@H](CCCCNC(=O)C=C(C)C)C(=O)N[C@@H](C)C(=O)O,26%
9,CC(=O)N[C@@H](C)C(=O)N[C@@H](CCCCNC(=S)CC(C)C)C(=O)N[C@@H](C)C(=O)O,Active
10,CSCC[C@H](NC(=O)[C@H](CC(C)C)NC(=O)[C@H](CCCCNC(C)=S)NC(=O)[C@H](CCCCN)NC(=O)[C@H](C)N)C(=O)O (H-AK[Lys(Thioacetyl)]LM-OH),91%
11,CC(=O)N[C@@H](C)C(=O)N[C@@H](CCCCNC(=O)CC(C)C)C(=O)N[C@@H](C)C(=O)O,Active
12,CC(=S)NCCCC[C@H](NC(=O)CCc1ccccc1)C(=O)N[C@@H](C)C(=O)O,Active

# Molecular target: T1, NAD-dependent protein deacylase sirtuin-6
# Experiment: Inhibition of N-terminal His-tagged human recombinant SIRT6 (13 to 308) expressed in Escherichia coli Rosetta2 cells assessed as FdL-1 peptide substrate deacetylation at 100 uM after 45 mins by Fluor-de-Lys assay
row,Structure (SMILES),inhibition [%]
1,O=C(C[n+]1ccc2ccccc2c1)c1ccc2ccc3ccccc3c2c1,25
2,Nc1cc2c(nc3c4ccccc4c(N)cc3[n+]2-c2cccc3ccccc23)c2ccccc12,25
3,CN1C[C@H](C(=O)N[C@]2(C)O[C@@]3(O)[C@@H]4CCCN4C(=O)[C@H](Cc4ccccc4)N3C2=O)C=C2c3cccc4[nH]cc(c34)C[C@H]21,25
4,Nc1cc2c(nc3c4ccccc4ccc3[n+]2-c2cccc3ccccc23)c2ccccc12,25
5,O=C1c2ccccc2C(=O)c2c1ccc(N1C(=O)c3ccccc3C1=O)c2-c1c(N2C(=O)c3ccccc3C2=O)ccc2c1C(=O)c1ccccc1C2=O,25
6,O=C1c2ccccc2C(=O)c2c(Nc3cc4c5c(ccc6c7ccc8c9c(cc(Nc%10cccc%11c%10C(=O)c%10ccccc%10C%11=O)c(c3c56)c97)-c3ccccc3C8=O)C(=O)c3ccccc3-4)cccc21,25

# Molecular target: T1, NAD-dependent protein deacylase sirtuin-6
# Experiment: Inhibition of human recombinant SIRT6 assessed as 7-amino-4-methylcoumarin labelled Arg-His-Lys-Lys(epsilon-acetyl) substrate deacetylation after 90 mins by Fluor-de-Lys assay
# Summary of the method: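 Commercial in vitro SIRT6 deacetylation kit with Fluor de Lys read-out. The IC50 was determined in two separate runs, each in triplicate, and reported as the average of the six measurements.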
row,Structure (SMILES),IC50 [µM]
1,CSCC[C@H](NC(=O)[C@H](CC(C)C)NC(=O)[C@H](CCCCNC(C)=S)NC(=O)[C@H](CCCCN)NC(=O)[C@@H](N)Cc1cnc[nH]1)C(=O)O (H-HK[Lys(Thioacetyl)]LM-OH),78
2,CC(=[Se])NCCCC[C@H](NC(=O)OCc1ccccc1)C(=O)Nc1ccccc1,285
3,CSCC[C@H](NC(=O)[C@H](CC(C)C)NC(=O)[C@H](CCCCNC(C)=S)NC(=O)[C@H](CCCCN)NC(=O)[C@H](C)N)C(=O)O (H-AK[Lys(Thioacetyl)]LM-OH),47
